Reference: ChEMBL document CHEMBL5370536, “Design, synthesis, and biological activity of dual monoamine oxidase A and heat shock protein 90 inhibitors, N-Methylpropargylamine-conjugated 4-isopropylresorcinol for glioblastoma” (Eur J Med Chem, 2023)
Each block holds one molecule with its values, some of them ahead of it. The source made the active and inactive calls. The rule behind the calls is not given here.

Tests used:
A549 = test: Growth inhibition of human A549 cells incubated for 48 hrs by SRB assay; assay type: functional
Summary of the method: (§1)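 NCI-60 panel screen: cells seeded at 5000 to 40000 per well according to doubling time, 24 h before drug addition at various concentrations. A time-zero plate was TCA-fixed at drug addition. After 48 h drug exposure, growth was read by sulforhodamine B staining. Percent growth = [(Ti − Tz)/(C − Tz)] × 100, and GI50 is the concentration at which this equals 50.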

U-251 [1] = test: Antiproliferative activity against human Temozolomide-resistant U-251 cells assessed as inhibition of cell growth measured after 48 hrs by MTT assay; assay type: functional, cell-based; details: U-251, 48 h
Summary of the method: (§2)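 Cells plated at 5×10³ per well 24 h before compound and grown in DMEM with 10% FBS at 37°C, 5% CO₂. After 48 h exposure, the medium was replaced with 0.5 mg/mL MTT for 3 h. Formazan was dissolved in DMSO and read at 570 nm.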

[2] = Antiproliferative activity against human patient-derived P3 cell assessed as inhibition of cell growth measured after 72 hrs by CCK8 method; assay type: functional, cell-based
Summary of the method: (§3)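 Cell lines from ATCC or from patient surgical specimens (P1S, P3, P3R), kept in DMEM with 10% FBS and 1% penicillin/streptomycin at 37°C, 5% CO₂. P3R medium also held 50 μM TMZ. Cells were seeded at 2×10³/well 24 h before compound, then exposed 72 h.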

[3] = Antiproliferative activity against human U373 MG cells assessed as inhibition of cell growth measured after 72 hrs by CCK8 method; assay type: functional, cell-based, U-373MG ATCC; summary of the method: as §3
HCT-116 [4] = test: Downregulation of PD-L1 expression in human HCT-116 cells; assay type: functional, cell-based
Summary of the method: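 HCT116 cells at 3 × 10⁵ per well were treated at various concentrations with or without 20 ng/mL IFN-γ for 48 h. Cells were stained with mouse anti-PD-L1 for 1 h in PBS/0.05% BSA, then FITC goat anti-mouse for 1 h. Surface FITC mean fluorescence intensity was measured by flow cytometry.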

U-251 [5] = test: Downregulation of HER2 expression in human Temozolomide-resistant U-251 cells incubated for 24 hrs by Western blot analysis; assay type: functional, cell-based; details: dose 0.1-3 µM
GL26 [6] = test: Downregulation of IFN-gamma induced PD-L1 expression in mouse GL26 cells incubated for 24 hrs by flow cytometry analysis; assay type: functional, cell-based
Summary of the method: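 GL26 cells at 3.6 × 10⁵ per well were treated at various concentrations with or without 10 ng/mL IFN-γ for 24 h. Cells were stained with goat anti-PD-L1 for 1 h in PBS/0.05% BSA, then FITC donkey anti-goat for 1 h, and read by flow cytometry. MFI was normalised to the secondary-antibody-only isotype control and expressed as an MFI ratio.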

NCI-H522 = test: Growth inhibition of human NCI-H522 cells incubated for 48 hrs by SRB assay; assay type: functional; summary of the method: as §1
T98G = test: Antiproliferative activity against human T98G cells assessed as inhibition of cell growth measured after 72 hrs by CCK8 method; assay type: functional, cell-based; summary of the method: as §3
[7] = target: T1, Amine oxidase [flavin-containing] A (Mus musculus, UniProt Q64133); test: Inhibition of MAO A in mouse GL26 cells preincubated for 20 mins followed by 14C-labeled 5-hydroxytryptamine addition and measured after 20 mins by scintillation counter analysis; assay type: cell-based
T1 sequence (Q64133 whole entry): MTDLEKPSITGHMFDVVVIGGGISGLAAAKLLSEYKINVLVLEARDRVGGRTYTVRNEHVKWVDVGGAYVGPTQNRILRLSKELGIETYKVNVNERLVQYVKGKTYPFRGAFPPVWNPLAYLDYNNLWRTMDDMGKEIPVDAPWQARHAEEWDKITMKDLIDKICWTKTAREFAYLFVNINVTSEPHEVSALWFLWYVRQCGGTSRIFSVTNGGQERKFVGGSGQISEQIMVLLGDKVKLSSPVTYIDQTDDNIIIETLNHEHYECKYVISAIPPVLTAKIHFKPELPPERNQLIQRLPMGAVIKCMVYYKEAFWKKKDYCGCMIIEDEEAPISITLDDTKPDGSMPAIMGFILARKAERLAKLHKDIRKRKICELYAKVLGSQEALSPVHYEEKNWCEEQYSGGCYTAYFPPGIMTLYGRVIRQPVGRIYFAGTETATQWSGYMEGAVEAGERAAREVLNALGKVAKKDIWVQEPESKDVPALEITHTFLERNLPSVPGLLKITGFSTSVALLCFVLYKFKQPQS

GL26 [8] = test: Downregulation of Akt phosphorylation expression at Ser 473 residues in mouse GL26 cells incubated for 24 hrs by Western blot analysis; assay type: functional, cell-based; details: dose 0.1-3 µM
U-87 MG = test: Antiproliferative activity against human U-87 MG cells assessed as inhibition of cell growth measured after 72 hrs by CCK8 method; assay type: functional, cell-based, U-87MG ATCC; summary of the method: as §3
[9] = Antiproliferative activity against human patient-derived, TMZ-resistant and concurrent chemo-radiotherapy (CCRT)-resistant P1S cell assessed as inhibition of cell growth measured after 72 hrs by CCK8 method; assay type: functional, cell-based; summary of the method: as §3
A 172 = test: Antiproliferative activity against human A-172 cells assessed as inhibition of cell growth measured after 72 hrs by CCK8 method; assay type: functional, cell-based; details: A 172, 72 h; summary of the method: as §3
SF-539 = test: Growth inhibition of human SF-539 cells incubated for 48 hrs by SRB assay; assay type: functional; summary of the method: as §1
HCT-116 [10] = test: Growth inhibition of human HCT-116 cells incubated for 48 hrs by SRB assay; assay type: functional; summary of the method: as §1
SF-295 = test: Growth inhibition of human SF-295 cells incubated for 48 hrs by SRB assay; assay type: functional; summary of the method: as §1
HL-60 = test: Growth inhibition of human HL-60 cells incubated for 48 hrs by SRB assay; assay type: functional; summary of the method: as §1
[11] = Antitumor activity against mouse GL26 cells xenografted in C57BL/6J mouse model assessed as tumor growth inhibition at 25 mg/kg, ip administered daily for 3 days followed by every 3 days for 14 days by caliper method relative to control; assay type: functional; details: GL26, 336 h, time 14 day, read-out: TGI
Summary of the method: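 Male C57BL/6J mice aged 8-9 weeks received 2 × 10⁵ GL26 cells subcutaneously in the lower back. From day 9 after implantation, once tumours were palpable, 25 mg/kg was given i.p. daily for 3 days and then every 3 days over 14 days. Caliper volume was length × width² ÷ 2. TGI% was taken relative to the mean tumour size of the vehicle group.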

[12] = target: Heat shock protein HSP 90-alpha (Homo sapiens, UniProt P07900); test: Inhibition of human recombinant HSP90alpha preincubated for 30 mins followed by FITC-GM addition and mesured after 3 hrs by fluorescence polarization assay
NCI-H460 = test: Growth inhibition of human NCI-H460 cells incubated for 48 hrs by SRB assay; assay type: functional; summary of the method: as §1
U-251 [13] = test: Growth inhibition of human U-251 cells incubated for 48 hrs by SRB assay; assay type: functional; summary of the method: as §1
[14] = Antiproliferative activity against human patient-derived TMZ-resistant GBM cells with MGMT negative P3R cell assessed as inhibition of cell growth measured after 72 hrs by CCK8 method; assay type: functional, cell-based; summary of the method: as §3
LN-229 = test: Antiproliferative activity against human LN-229 cells assessed as inhibition of cell growth measured after 72 hrs by CCK8 method; assay type: functional, cell-based; details: LN-229, 72 h; summary of the method: as §3
U-251 [15] = test: Downregulation of Akt phosphorylation expression at Ser 473 residues in human Temozolomide-resistant U-251 cells incubated for 24 hrs by Western blot analysis; assay type: functional, cell-based; details: dose 0.1-3 µM
[16] = Antiproliferative activity against mouse GL26 cells assessed as inhibition of cell growth measured after 48 hrs by MTT assay; assay type: functional, cell-based; details: GL26, 48 h; summary of the method: as §2
[17] = Toxicity in C57BL/6J mouse assessed as change in body weight at 25 mg/kg, ip measured after 3 days; assay type: organism-based; details: in vivo, 72 h, time 3 day
Summary of the method: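 Male C57BL/6J mice, 8-9 weeks old, given 2 × 10⁵ GL26 cells subcutaneously in the lower back. From day 9, when tumor was visible, dosing was i.p. for 14 days with vehicle, clorgyline 10 mg/kg daily, or test compounds 25 mg/kg daily for the first 3 days then every 3 days. Tumor was measured by caliper, volume = length × width² ÷ 2, and TGI% was taken against the vehicle-group mean. Body weight was tracked.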

U-251 [18] = test: Upregulation of HSP70 expression in human Temozolomide-resistant U-251 cells incubated for 24 hrs by Western blot analysis; assay type: functional, cell-based; details: dose 0.1-3 µM
RPMI-8226 = test: Growth inhibition of human RPMI-8226 cells incubated for 48 hrs by SRB assay; assay type: functional; summary of the method: as §1
GL26 [19] = test: Upregulation of HSP70 expression in mouse GL26 cells incubated for 24 hrs by Western blot analysis; assay type: functional, cell-based; details: dose 0.1-3 µM
SNB-75 = test: Growth inhibition of human SNB-75 cells incubated for 48 hrs by SRB assay; assay type: functional; summary of the method: as §1
SNB-19 = test: Growth inhibition of human SNB-19 cells incubated for 48 hrs by SRB assay; assay type: functional; summary of the method: as §1
SF-268 = test: Growth inhibition of human SF-268 cells incubated for 48 hrs by SRB assay; assay type: functional; summary of the method: as §1
GL26 [20] = test: Downregulation of HER2 expression in mouse GL26 cells incubated for 24 hrs by Western blot analysis; assay type: functional, cell-based; details: dose 0.1-3 µM
K562 = test: Growth inhibition of human K562 cells incubated for 48 hrs by SRB assay; assay type: functional; summary of the method: as §1
GL26 [21] = test: Downregulation of Akt phosphorylation expression at Ser 473 residues in mouse GL26 cells at 0.1 to 3 uM incubated for 24 hrs by Western blot analysis; assay type: functional, cell-based; details: dose 0.1-3 µM
Summary of the method: (§4)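 GL26 and U251R cells were seeded at 3 × 10⁵ per well 24 h ahead, then treated in compound-containing medium for 24 h. Cells were washed twice in ice-cold PBS and lysed in RIPA buffer (150 mM NaCl, 1% Triton X-100, 0.5% deoxycholate, 0.1% SDS, 50 mM Tris pH 8.0) plus protease inhibitors. Lysate was cleared at 4°C, protein was quantified by BCA, and western blotting followed.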

U-251 [22] = test: Downregulation of Akt phosphorylation expression at Ser 473 residues in human Temozolomide-resistant U-251 cells at 0.1 to 3 uM incubated for 24 hrs by Western blot analysis; assay type: functional, cell-based; details: dose 0.1-3 µM; summary of the method: as §4
GL26 [23] = test: Antitumor activity against mouse GL26 cells xenografted in C57BL/6J mouse model assessed as tumor growth inhibition at 10 mg/kg, ip administered daily for 14 days by caliper method; details: time 14.0 day
GL26 [24] = test: Downregulation of IFN-gamma induced PD-L1 expression in mouse GL26 cells at 20 uM incubated for 24 hrs by flow cytometry analysis; assay type: functional, cell-based
Summary of the method: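 GL26 cells were seeded at 3.6 × 10⁵ per well and exposed to compound, with or without 10 ng/mL IFN-γ, for 24 h. Cells were stained with goat anti-PD-L1 for 1 h, then FITC donkey anti-goat for 1 h. Surface FITC was read by flow cytometry, and MFI was normalized to the secondary-only control as an MFI ratio.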

Structure (SMILES): C#CCN(C)CCCOc1ccc(N(C)C(=O)c2cc(C(C)C)c(O)cc2O)cc1Cl
- GI50 (A549): 190 nM
- IC50 (U-251 [1]): 840 nM
- IC50 [2]: 2730 nM
- IC50 [3]: 1460 nM
- Activity (HCT-116 [4]): Active
- Activity (U-251 [5]): Dose-Dependent Effect
- Activity (GL26 [6]): Dose-Dependent Effect
- GI50 (NCI-H522): 80 nM
- IC50 (T98G): 460 nM
- IC50 [7]: 1770 nM
- Activity (GL26 [8]): Dose-Dependent Effect
- IC50 (U-87 MG): 350 nM
- IC50 [9]: 860 nM
- IC50 (A 172): 3310 nM
- GI50 (SF-539): 320 nM
- GI50 (HCT-116 [10]): 80 nM
- GI50 (SF-295): 290 nM
- GI50 (HL-60): 40 nM
- inhibition in vivo at 25 mg/kg [11]: 63.2%
- IC50 [12]: 19 nM
- GI50 (NCI-H460): 40 nM
- GI50 (U-251 [13]): 320 nM
- IC50 [14]: 2530 nM
- IC50 (LN-229): 400 nM
- Activity (U-251 [15]): Dose-Dependent Effect
- IC50 [16]: 730 nM
- Activity [17]: Toxic
- Activity (U-251 [18]): Dose-Dependent Effect
- GI50 (RPMI-8226): 380 nM
- Activity (GL26 [19]): Dose-Dependent Effect
- GI50 (SNB-75): 420 nM
- GI50 (SNB-19): 440 nM
- GI50 (SF-268): 520 nM
- Activity (GL26 [20]): Dose-Dependent Effect
- GI50 (K562): 70 nM

- IC50 [7]: > 10000 nM
Structure (SMILES): C#CCN(C)CCCOc1cccc(N(C)C(=O)c2cc(C(C)C)c(O)cc2O)c1Cl

- IC50 [7]: 860 nM
Structure (SMILES): C#CCN(C)CCCOc1cc(N(CCC)C(=O)c2cc(C(C)C)c(O)cc2O)ccc1Cl

Structure (SMILES): C#CCN(C)CCCOc1ccc(Cl)cc1Cl [CLORGILINE]
- Activity (GL26 [21]): Active
- Activity (U-251 [22]): Active
- Activity (GL26 [23]): inactive
- IC50 [16]: > 100000 nM
- Activity (GL26 [24]): Active
